This is an account of results in ChEMBL document CHEMBL1287763, “Antiangiogenic properties of substituted (Z)-(±)-2-(N-benzylindol-3-ylmethylene)quinuclidin-3-ol/one analogs and their derivatives” (Bioorg Med Chem Lett, 2010).

Structures are written as SMILES. The source made the active and inactive calls. The calls are words filed in the database; no cut-off is given here.

For data set [1], the system named is HUVEC. The experiment in a line: Cytotoxicity against HUVEC assessed as cell viability at 10 uM after 6 hrs by crystal violet staining. It is filed as cell-based. The conditions noted are these: human.
Data set [2] deals with HUVEC. The experiment in a line: Antiangiogenic activity against HUVEC assessed as inhibition of cell migration at 10 uM after 20 hrs by scratch assay. It is filed as functional, cell-based. Particulars: Homo sapiens. Put shortly: (§1)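 Confluent HUVEC monolayers were scratched with a pipette tip and washed twice with PBS. Compound was added in HUVEC medium, and cells were incubated at 37°C for 20 h. Images were taken at 0 h (right after compound addition) and at 20 h. Migration was compared with cells not given compound.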

Data set [3] relates to HUVEC. The experiment in a line: Antiangiogenic activity against HUVEC assessed as inhibition of p70S6K1 phosphorylation at T389. It is filed as functional, cell-based. The conditions noted are these: Homo sapiens.
Data set [4] deals with HUVEC. The experiment in a line: Inhibition of ECTO-NOX in HUVEC assessed as reduction of WST-1 at 10 uM […]. It is filed as cell-based. The conditions noted are these: Homo sapiens. Put shortly:
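HUVECs were grown for 24 h after seeding, then treated for 20 h in duplicate with analog (0.5, 1, 5, 10 µM) or DMSO solvent. WST-1 reduction was then measured following the kit protocol, read as optical density at 450 nm.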

Data set [5] deals with HUVEC. The experiment in a line: Antiangiogenic activity against HUVEC assessed as inhibition of cell migration at 25 uM after 20 hrs by scratch assay. It is filed as functional, cell-based. The conditions noted are these: Homo sapiens. In short, it runs like this:
as §1

As for `O=S(=O)(c1ccccc1)n1cc(/C=C2/C(=N/O)C3CCN2CC3)c2ccccc21`, the Activity entry in the data set on HUVEC [1] was “Non-toxic”. Further, the result with HUVEC [2] and in the data set with HUVEC [5] was Active. In addition, the inhibition entry in the data set with HUVEC [3] was “Active”. Besides, the “ECTO-NOX inhibition (active/not active)” value in the data set on HUVEC [4] was “Active”.
Turning to `OC1/C(=C/c2cn(Cc3cccc(F)c3)c3ccc(Br)cc23)N2CCC1CC2` (centres undefined), the Activity entry in the data set with HUVEC [1] is reported as “Non-toxic”. In addition, the outcome with HUVEC [2] and in the data set with HUVEC [5] was Active.
For `O=C(Nc1ccccc1)OC1/C(=C/c2cn(S(=O)(=O)c3ccccc3)c3ccccc23)N2CCC1CC2` (centres undefined), the result in the data set on HUVEC [2] and in the data set on HUVEC [5] was Active.
Take `Cc1ccc(S(=O)(=O)n2cc(/C=C3/C(O)C4CCN3CC4)c3ccccc32)cc1` (centres undefined): in the data set on HUVEC [4], the “ECTO-NOX inhibition (active/not active)” value is “inactive”.
Turning to `OC1/C(=C/c2cn(Cc3cccc(F)c3)c3ccccc23)N2CCC1CC2` (centres undefined), the Activity result in the data set with HUVEC [1] is reported as “Non-toxic”. The outcome with HUVEC [2] and in the data set on HUVEC [5] was Active. Also, the “ECTO-NOX inhibition (active/not active)” value in the data set with HUVEC [4] was “inactive”.
Regarding `O=[N+]([O-])c1ccc2c(c1)c(/C=C1/C(O)C3CCN1CC3)cn2Cc1ccccc1` (centres undefined), the Activity result in the data set on HUVEC [1] is on record as “Non-toxic”. For the same molecule, the outcome in the data set on HUVEC [2] and in the data set on HUVEC [5] was Active.
For `OC1/C(=C/c2cn(Cc3ccccc3)c3ccc(Br)cc23)N2CCC1CC2` (centres undefined), in the data set on HUVEC [1], the Activity result is “Non-toxic”. The result in the data set with HUVEC [2] and in the data set on HUVEC [5] was Active. In addition, the “ECTO-NOX inhibition (active/not active)” value in the data set with HUVEC [4] is “inactive”.
With `NC(=O)N/N=C1/C(=C/c2cn(S(=O)(=O)c3ccccc3)c3ccccc23)N2CCC1CC2`, the result in the data set with HUVEC [2] and in the data set on HUVEC [5] was Active. Besides, the “ECTO-NOX inhibition (active/not active)” value in the data set on HUVEC [4] was “inactive”.
As to `Cc1cccc(Cn2cc(/C=C3/C(O)C4CCN3CC4)c3cc(C)ccc32)c1` (centres undefined), the Activity entry with HUVEC [1] is reported as “Non-toxic”. For the same molecule, the outcome in the data set with HUVEC [2] and with HUVEC [5] was Active. Further, in the data set with HUVEC [4], the “ECTO-NOX inhibition (active/not active)” value was “inactive”.
